Results published in ChEMBL document CHEMBL4725283, “Selective Peptidomimetic Inhibitors of NTMT1/2: Rational Design, Synthesis, Characterization, and Crystallographic Studies” (J Med Chem, 2020).

Assays:
Homo sapiens [1] = organism: Homo sapiens; assay: Selectivity for human NTMT2 over human SETD2 at 100 uM
Method in brief: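 Single-point panel screen against 41 PKMTs, PRMTs, DNMTs and NTMT1/2. Each compound was tested at 100 µM, in duplicate (n=2).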

[2] = target: T1, Histone-lysine N-methyltransferase EHMT2 (Homo sapiens, UniProt Q96KQ7); assay: Inhibition of human His-tagged G9a (913 to 1193 residues) expressed in Escherichia coli BL21-CodonPlus(DE3)-RIL using H3-21 peptide as substrate preincubated for 10 mins in presence of SAM followed by substrate addition by fluorescence assay
T1 sequence (Q96KQ7 whole entry): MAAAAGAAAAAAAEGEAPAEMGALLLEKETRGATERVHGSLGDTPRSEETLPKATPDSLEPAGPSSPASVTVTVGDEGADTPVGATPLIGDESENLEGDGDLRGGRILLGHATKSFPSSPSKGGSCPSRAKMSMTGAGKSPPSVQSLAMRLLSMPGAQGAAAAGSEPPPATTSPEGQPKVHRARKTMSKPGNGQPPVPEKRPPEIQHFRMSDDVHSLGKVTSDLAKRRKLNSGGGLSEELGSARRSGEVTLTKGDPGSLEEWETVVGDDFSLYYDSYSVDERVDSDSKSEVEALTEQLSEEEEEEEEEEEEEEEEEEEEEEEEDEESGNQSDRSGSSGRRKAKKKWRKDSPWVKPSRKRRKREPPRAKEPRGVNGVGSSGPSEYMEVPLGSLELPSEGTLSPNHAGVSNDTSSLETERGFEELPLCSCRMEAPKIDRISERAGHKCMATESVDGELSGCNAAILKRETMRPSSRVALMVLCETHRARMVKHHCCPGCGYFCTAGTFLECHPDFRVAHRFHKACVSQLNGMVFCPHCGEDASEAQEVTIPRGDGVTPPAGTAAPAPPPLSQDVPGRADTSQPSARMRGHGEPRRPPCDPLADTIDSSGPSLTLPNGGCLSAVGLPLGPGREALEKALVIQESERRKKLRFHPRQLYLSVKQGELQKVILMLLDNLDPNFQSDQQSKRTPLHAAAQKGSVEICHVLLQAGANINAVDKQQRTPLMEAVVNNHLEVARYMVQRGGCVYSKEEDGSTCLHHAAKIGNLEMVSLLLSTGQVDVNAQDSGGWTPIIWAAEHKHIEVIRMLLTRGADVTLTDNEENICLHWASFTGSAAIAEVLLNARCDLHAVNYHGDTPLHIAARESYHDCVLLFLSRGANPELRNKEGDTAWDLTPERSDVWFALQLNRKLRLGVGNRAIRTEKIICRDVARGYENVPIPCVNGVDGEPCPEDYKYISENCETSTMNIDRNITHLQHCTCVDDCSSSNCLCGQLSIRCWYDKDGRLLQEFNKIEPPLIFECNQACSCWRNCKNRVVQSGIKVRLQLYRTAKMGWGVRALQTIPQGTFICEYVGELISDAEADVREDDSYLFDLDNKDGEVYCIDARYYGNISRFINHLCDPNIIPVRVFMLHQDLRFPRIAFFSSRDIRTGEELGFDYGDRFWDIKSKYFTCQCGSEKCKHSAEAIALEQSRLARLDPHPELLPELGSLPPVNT

Homo sapiens [3] = organism: Homo sapiens; assay: Selectivity for human NTMT1 over human SET8 at 100 uM
Method in brief: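 Panel of 41 PKMTs, PRMTs, DNMTs and NTMT1/2, tested at 100 µM compound in duplicate (n=2).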

[4] = target: T2, N-terminal Xaa-Pro-Lys N-methyltransferase 1 (Homo sapiens, UniProt Q9BV86); assay: Binding affinity to recombinant human full-length His6-tagged NTMT1 (1 to 222 residues) by ITC assay
T2 sequence (Q9BV86 whole entry): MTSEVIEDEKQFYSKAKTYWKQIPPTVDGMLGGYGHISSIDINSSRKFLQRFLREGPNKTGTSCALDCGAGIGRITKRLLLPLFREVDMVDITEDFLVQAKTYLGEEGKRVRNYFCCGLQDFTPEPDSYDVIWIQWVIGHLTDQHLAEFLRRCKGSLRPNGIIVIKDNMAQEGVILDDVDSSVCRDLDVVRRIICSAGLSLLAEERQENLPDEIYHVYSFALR
Method in brief: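 ITC at 25 °C. Purified protein (NTMT1 for line 1, NTMT2 for line 2) in 20 mM Tris-HCl pH 7.5, 150 mM NaCl, 0.5 mM TCEP at 30–50 µM final. Compound at 0.5–1 mM in the same buffer, titrated in as 26 injections of 10 µl, 180 s apart, reference power 15 µcal/sec.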

Selectivity ratio (Homo sapiens [1]): > 100 | IC50 [2]: > 100 µM | Selectivity ratio (Homo sapiens [3]): > 100 | Kd [4]: 3 µM
SMILES: N=C(N)NCCC[C@H](NC(=O)[C@H](CCCCN)NC(=O)[C@@H]1CCCN1C(=O)Cc1ccc(O)cc1)C(N)=O
